According to ChEMBL document CHEMBL1121917, “Structure--activity relationships in a broad-spectrum anthelmintic series. Acid chloride phenylhydrazones. 1. Aryl substitutions and chloride variations” (1981):

Key:
Canis familiaris [1] = organism: Canis familiaris; assay: percent reduction in Toxascaris eggs per gram, after oral treatment of 150 mg/dog dose of compound in a single treatment; type: functional, Canis lupus familiaris, Egg
Canis familiaris [2] = organism: Canis familiaris; assay: percent reduction in Ancylostoma eggs per gram, after oral treatment of 100 mg/dog dose of compound in a single treatment; type: functional, Canis lupus familiaris, Egg
Method in brief: (§1)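 Dogs naturally infected with Toxascaris leonina were experimentally infected with mixed Ancylostoma caninum and Uncinaria stenocephala larvae. Finely ground compound was given orally in gelatin capsules. Three egg count determinations were made before and three after treatment in each experiment.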

Ovis aries [3] = assay: Percent reduction in Haemonchus eggs per gram, after treatment with 300 mg/kg dose of compound perorally in sheep; type: functional, Egg; details: route oral
Method in brief: (§2)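 Naturally parasitized lambs were dosed orally at the stated mg/kg. Dosing was either as a suspension of finely ground compound by stomach tube, or as ground compound weighed into gelatin capsules and given by balling gun. Activity was scored by the clinical test method: the decrease in posttreatment helminth eggs per gram.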

Mus musculus [4] = organism: Mus musculus; assay: Percent clearance of Syphacaia obvelata from mouse after oral treatment of 1.87 mg/mouse/day; type: functional
Method in brief: (§3)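 Mice naturally carrying Syphacia obvelata were experimentally infected with Nematospiroides dubius and Hymenolepis nana, then grouped after a 2-week prepatency. Finely ground compound was suspended in aqueous 0.10% carboxymethylcellulose, 0.04% polysorbate 80 and 0.0042% polyparaben, and 0.1 mL was given orally by cannula once daily for 4 days to five mice. Necropsy followed 2 days later, scoring presence or absence of each parasite. Control clearance was subtracted from the treated clearance.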

Ovis aries [5] = assay: Percent reduction in Haemonchus eggs per gram, after treatment with 400 mg/kg dose of compound perorally in sheep; type: functional, Egg; details: route oral; method in brief: as §2
Canis familiaris [6] = organism: Canis familiaris; assay: percent reduction in Ancylostoma eggs per gram, after oral treatment of 50 mg/dog dose of compound in a single treatment; type: functional, Canis lupus familiaris, Egg
Ovis aries [7] = assay: Percent reduction in Trichuris eggs per gram, after treatment with 100 mg/kg dose of compound perorally in sheep; type: functional, Egg; details: route oral
Method in brief: (§4)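 Naturally parasitized lambs, dosed orally either with a suspension by stomach tube or with finely ground compound in gelatin capsules by balling gun. Activity was scored by the clinical test method, meaning a significant fall in helminth egg counts after treatment.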

Ovis aries [8] = assay: Percent reduction in Oesophagostomum eggs per gram, after treatment with 100 mg/kg dose of compound perorally in sheep; type: functional, Egg; details: route oral; method in brief: as §2
Ovis aries [9] = assay: Percent reduction in Cooperia eggs per gram, after treatment with 400 mg/kg dose of compound perorally in sheep; type: functional, Egg; details: route oral
Method in brief: (§5)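 Naturally parasitized lambs received compound orally, either as the aqueous suspension by stomach tube or as finely ground powder in gelatin capsules by balling gun. Activity was judged by the clinical test method, as a significant decrease in posttreatment helminth egg counts.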

Ovis aries [10] = assay: Percent reduction in Trichuris eggs per gram, after treatment with 300 mg/kg dose of compound perorally in sheep; type: functional, Egg; details: route oral
Canis familiaris [11] = organism: Canis familiaris; assay: percent reduction in Uncinaria eggs per gram, after oral treatment of 100 mg/dog dose of compound in a single treatment; type: functional, Canis lupus familiaris, Egg
Ovis aries [12] = assay: Percent reduction in Strongyloides eggs per gram, after treatment with 300 mg/kg dose of compound perorally in sheep; type: functional, Egg; details: route oral; method in brief: as §4
Ovis aries [13] = assay: Percent reduction in Oesophagostomum eggs per gram, after treatment with 400 mg/kg dose of compound perorally in sheep; type: functional, Egg; details: route oral; method in brief: as §2
Ovis aries [14] = assay: Percent reduction in Ostertagia eggs per gram, after treatment with 300 mg/kg dose of compound perorally in sheep; type: functional, Egg; details: route oral; method in brief: as §4
Ovis aries [15] = assay: Percent reduction in Nematodirus eggs per gram, after treatment with 100 mg/kg dose of compound perorally in sheep; type: functional, Egg; details: route oral; method in brief: as §2
Canis familiaris [16] = organism: Canis familiaris; assay: percent reduction in Uncinaria eggs per gram, after oral treatment of 150 mg/dog dose of compound in a single treatment; type: functional, Canis lupus familiaris, Egg
Canis familiaris [17] = organism: Canis familiaris; assay: percent reduction in Toxascaris eggs per gram, after oral treatment of 50 mg/dog dose of compound in a single treatment; type: functional, Canis lupus familiaris, Egg; method in brief: as §1
Ovis aries [18] = assay: Percent reduction in Nematodirus eggs per gram, after treatment with 400 mg/kg dose of compound perorally in sheep; type: functional, Egg; details: route oral; method in brief: as §2
Ovis aries [19] = assay: Percent reduction in Nematodirus eggs per gram, after treatment with 300 mg/kg dose of compound perorally in sheep; type: functional, Egg; details: route oral; method in brief: as §2
Ovis aries [20] = assay: Percent reduction in Moniezia eggs per gram, after treatment with 400 mg/kg dose of compound perorally in sheep; type: functional, Egg; details: route oral; method in brief: as §2
Ovis aries [21] = assay: Percent reduction in Ostertagia eggs per gram, after treatment with 400 mg/kg dose of compound perorally in sheep; type: functional, Egg; details: route oral; method in brief: as §4
Ovis aries [22] = assay: Percent reduction in Ostertagia eggs per gram, after treatment with 100 mg/kg dose of compound perorally in sheep; type: functional, Egg; details: route oral; method in brief: as §2
Canis familiaris [23] = organism: Canis familiaris; assay: percent reduction in Ancylostoma eggs per gram, after oral treatment of 150 mg/dog dose of compound in a single treatment; type: functional, Canis lupus familiaris, Egg
Ovis aries [24] = assay: Percent reduction in Trichuris eggs per gram, after treatment with 400 mg/kg dose of compound perorally in sheep; type: functional, Egg; details: route oral; method in brief: as §4
Ovis aries [25] = assay: Percent reduction in Strongyloides eggs per gram, after treatment with 100 mg/kg dose of compound perorally in sheep; type: functional, Egg; details: route oral; method in brief: as §4
Canis familiaris [26] = organism: Canis familiaris; assay: percent reduction in Uncinaria eggs per gram, after oral treatment of 50 mg/dog dose of compound in a single treatment; type: functional, Canis lupus familiaris, Egg; method in brief: as §1
Ovis aries [27] = assay: Percent reduction in Trichostrongylus eggs per gram, after treatment with 400 mg/kg dose of compound perorally in sheep; type: functional, Egg; details: route oral; method in brief: as §4
Ovis aries [28] = assay: Percent reduction in Haemonchus eggs per gram, after treatment with 100 mg/kg dose of compound perorally in sheep; type: functional, Egg; details: route oral; method in brief: as §5
Ovis aries [29] = assay: Percent reduction in Trichostrongylus eggs per gram, after treatment with 300 mg/kg dose of compound perorally in sheep; type: functional, Egg; details: route oral
Mus musculus [30] = organism: Mus musculus; assay: Percent clearance of Nematospiroides dubius from mouse after oral treatment of 1.875 mg/mouse/day; type: functional; method in brief: as §3
Ovis aries [31] = assay: Percent reduction in Trichostrongylus eggs per gram, after treatment with 100 mg/kg dose of compound perorally in sheep; type: functional, Egg; details: route oral; method in brief: as §4
Ovis aries [32] = assay: Percent reduction in Strongyloides eggs per gram, after treatment with 400 mg/kg dose of compound perorally in sheep; type: functional, Egg; details: route oral; method in brief: as §4

## CSc1ccc(/C(Cl)=N/Nc2ccccc2)cc1
Canis familiaris [1]
  Reduction: 100%
Canis familiaris [2]
  Reduction: 94%
Ovis aries [3]
  Reduction: 100%
Mus musculus [4]
  Parasite_Clearance: 100%
Ovis aries [5]
  Reduction: 100%
Canis familiaris [6]
  Reduction: 91%
Ovis aries [7]
  Reduction: 25%
Ovis aries [8]
  Reduction: 100%
Ovis aries [9]
  Reduction: 100%
Ovis aries [10]
  Reduction: 73%
Canis familiaris [11]
  Reduction: 99%
Ovis aries [12]
  Reduction: 100%
Ovis aries [13]
  Reduction: 100%
Ovis aries [14]
  Reduction: 100%
Ovis aries [15]
  Reduction: 100%
Canis familiaris [16]
  Reduction: 91%
Canis familiaris [17]
  Reduction: 69%
Ovis aries [18]
  Reduction: 100%
Ovis aries [19]
  Reduction: 100%
Ovis aries [20]
  Reduction: 100%
Ovis aries [21]
  Reduction: 100%
Ovis aries [22]
  Reduction: 98%
Canis familiaris [23]
  Reduction: 84%
Ovis aries [24]
  Reduction: 38%
Ovis aries [25]
  Reduction: 100%
Canis familiaris [26]
  Reduction: 86%
Ovis aries [27]
  Reduction: 100%
Ovis aries [28]
  Reduction: 98%
Ovis aries [29]
  Reduction: 100%
Mus musculus [30]
  Parasite_Clearance: 100%
Ovis aries [31]
  Reduction: 98%
Ovis aries [32]
  Reduction: 100%
